Series [1] addresses T1, C-C chemokine receptor type 5 (Homo sapiens, UniProt P51681). Put plainly: Displacement of [125I]MIP1-alpha from human CCR5 expressed in CHO cells. Format: cell-based. For orientation: Loss of bound radioactivity is the signal in a displacement assay; it reports binding, not function.
The target in series [2] is T1, C-C chemokine receptor type 5. Put plainly: Antagonist activity at human CCR5 expressed in CHO cells assessed as inhibition of MIP-1-alpha-stimulated calcium mobilization. The format is functional, cell-based. In a few lines:
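Cells expressing human CCR5 (hCCR5/CHO) were stimulated with MIP-1α, and the rise in intracellular calcium was measured. Potency is reported as an IC50 for inhibition of the calcium response.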
A general note: Calcium flux is commonly read through the fluorescence of an indicator in the cells.

In series [3] the test system is Human immunodeficiency virus. Put plainly: Antiviral activity against HIV. Format: functional, organism-based. The settings on record: Human immunodeficiency virus 1.
A short description of series [4]: Bioavailability in rat. The format is ADME, organism-based. The settings on record: in vivo.
Series [5] can be described thus: Aqueous solubility at pH 6.8. Format: physicochemical.
For series [6], the system named is Human immunodeficiency virus 1. Briefly: Anti-infective activity against HIV1 BAL in MAGI CCR5+ cells. The settings on record: Human immunodeficiency virus 1, BAL. Format: functional, organism-based.
Series [7] concerns the target Cytochrome P450 3A4 (Homo sapiens, UniProt P08684). Put plainly: Inhibition of CYP3A4. Format: ADME.

T1 sequence (P51681 whole entry): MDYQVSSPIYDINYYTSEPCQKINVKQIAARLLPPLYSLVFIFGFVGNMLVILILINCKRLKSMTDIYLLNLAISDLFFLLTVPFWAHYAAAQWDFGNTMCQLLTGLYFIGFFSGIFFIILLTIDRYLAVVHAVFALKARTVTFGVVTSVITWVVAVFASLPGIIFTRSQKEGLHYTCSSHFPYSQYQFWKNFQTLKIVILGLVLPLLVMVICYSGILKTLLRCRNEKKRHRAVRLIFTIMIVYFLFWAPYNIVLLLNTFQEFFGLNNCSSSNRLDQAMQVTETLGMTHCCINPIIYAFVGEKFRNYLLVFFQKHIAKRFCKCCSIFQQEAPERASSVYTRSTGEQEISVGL
Cytochrome P450 3A4, sequence (P08684 whole entry): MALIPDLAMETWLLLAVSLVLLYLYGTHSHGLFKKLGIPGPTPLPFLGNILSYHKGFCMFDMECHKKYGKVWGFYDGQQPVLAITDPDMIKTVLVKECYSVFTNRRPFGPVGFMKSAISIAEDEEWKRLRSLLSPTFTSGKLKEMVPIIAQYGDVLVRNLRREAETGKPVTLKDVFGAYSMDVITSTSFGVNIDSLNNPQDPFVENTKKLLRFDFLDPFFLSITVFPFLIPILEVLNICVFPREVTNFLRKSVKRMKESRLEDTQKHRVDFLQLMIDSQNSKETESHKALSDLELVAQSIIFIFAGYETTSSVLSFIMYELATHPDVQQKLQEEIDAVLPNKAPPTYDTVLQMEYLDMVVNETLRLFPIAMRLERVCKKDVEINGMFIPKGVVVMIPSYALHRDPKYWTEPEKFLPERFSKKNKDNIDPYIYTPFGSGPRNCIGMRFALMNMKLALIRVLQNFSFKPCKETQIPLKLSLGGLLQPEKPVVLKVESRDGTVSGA

Usually IC50 stands for the concentration that gives 50% inhibition. In the case of `CCCCN1C(=O)[C@H](CC(C)C)NC(=O)C12CCN(Cc1ccc(Oc3ccccc3)cc1)CC2`, the IC50 in series [1] was 0.011 µM; in series [2], 0.084 µM.

Regarding `CCCCN1C(=O)C(CC(C)(C)O)NC(=O)C12CCN(Cc1ccc(Oc3ccccc3)cc1)CC2` (stereo not drawn), the IC50 was determined as 0.028 µM in series [1] and 0.079 µM in series [2].

Consider `CCCCN1C(=O)[C@H]([C@@H](O)C(C)C)NC(=O)C12CCN(Cc1ccc(Oc3ccccc3)cc1)CC2`, for which the IC50 in series [1] amounted to 0.053 µM; in series [2] it was 0.15 µM.

The term IC90 denotes the concentration needed for an effect of 90%. A lower IC90 goes with an effect from little substance. As usually defined, the bioavailability is the share of a dose that reaches the circulation, judged against a reference dose that is usually intravenous. Read a high bioavailability as much systemic uptake. In series [3], `CCCCN1C(=O)C(CC(C)C)NC(=O)C12CCN(Cc1ccc(Oc3ccccc3)cc1)CC2.Cl` (stereo not drawn) yielded an IC90 of 0.676 µM. This compound also came in with a bioavailability in series [4] of 1.3%. The 50% inhibitory concentration (IC50) in series [1] was found to be 0.0083 µM; in series [2], 0.094 µM.

A word on the solubility: it is how much of the substance goes into solution per volume. Low readings indicate little dissolved substance, high ones much dissolved substance. `CCCCN1C(=O)[C@@H]([C@H](O)C2CCCCC2)NC(=O)C12CCN(Cc1ccc(Oc3ccccc3)cc1)CC2.Cl`: the IC50 in series [3] came out at 0.0006 µM; in series [6], 0.006 µM. For the same compound, the bioavailability in series [4] is below 1%. The compound further displayed a solubility in series [5] of 2.7 µg/mL.

`CCCCN1C(=O)C(CC2CCCCC2)NC(=O)C12CCN(Cc1ccc(Oc3ccccc3)cc1)CC2.Cl` (stereo not drawn): the half-inhibitory concentration (IC50) in series [3] came to 0.031 µM; in series [7], 9.3 µM; in series [2], 0.028 µM; in series [6], 0.337 µM. Further, in series [5], the solubility is below 0.2 µg/mL.

As to `CCCCN1C(=O)[C@@H](CC(C)C)NC(=O)C12CCN(Cc1ccc(Oc3ccccc3)cc1)CC2`, the concentration for half-maximal inhibition (IC50) in series [1] turned out to be 0.029 µM; in series [2], 0.13 µM.

As for `CCCCN1C(=O)[C@@H]([C@H](O)C(C)C)NC(=O)C12CCN(Cc1ccc(Oc3ccccc3)cc1)CC2.Cl`, the bioavailability in series [4] was below 1%. For the same compound, the concentration for half-maximal inhibition (IC50) is 0.0035 µM in series [1] and 0.033 µM in series [2].

In the case of `CCCCN1C(=O)[C@@H]([C@@H](O)C(C)C)NC(=O)C12CCN(Cc1ccc(Oc3ccccc3)cc1)CC2`, the half-maximal inhibitory concentration (IC50) worked out at 0.024 µM in series [1] and 0.21 µM in series [2].

For `CCCCN1C(=O)[C@H]([C@H](O)C(C)C)NC(=O)C12CCN(Cc1ccc(Oc3ccccc3)cc1)CC2`, the IC50 turned out to be 0.068 µM in series [1] and 0.4 µM in series [2].

Source of the values: ChEMBL document CHEMBL1146303, “Spirodiketopiperazine-based CCR5 antagonists: Lead optimization from biologically active metabolite” (Bioorg Med Chem Lett, 2007).
